The record followed here is ChEMBL document CHEMBL1124249 (J Med Chem, 1988).

For experiment [1], the target named is Delta-type opioid receptor (Rattus norvegicus, UniProt P33533). Kind of experiment: Inhibition of [3H]DTLET binding torat brain membrane Opioid receptor delta 1.
Another experiment deals with Mu-type opioid receptor (Rattus norvegicus, UniProt P33535). In words: Inhibition of [3H]DAGO binding to rat brain membrane Opioid receptor mu 1.
The species named for the next experiment is Mus musculus. In words: Inhibitory potency evaluated against electrically evoked contractions of mouse vas deferens. Format: functional, organism-based. Summed up: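 Electrically stimulated twitch of isolated mouse vas deferens (δ assay). IC50 is the concentration giving half-maximal twitch inhibition, taken from six to eight computed log dose-response curves with six concentrations each. [Met]enkephalin IC50 was run on the same preparation. Each IC50 was corrected by the ratio of the mean of all [Met]enkephalin IC50s to that assay's [Met]enkephalin IC50.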

Experiment [2] in a line: Ratio of IC50 for MVD to GPI. Format: functional.
For another experiment, the species on record is Cavia porcellus. Kind of experiment: Inhibitory potency evaluated against electrically evoked contractions of guinea pig ileum. Format: functional, organism-based. Summed up:
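Electrically stimulated twitch of isolated guinea pig ileum (μ assay). IC50 is the concentration giving half-maximal twitch inhibition, taken from six to eight computed log dose-response curves with six concentrations each. [Met]enkephalin IC50 was run on the same preparation. Each IC50 was corrected by the ratio of the mean of all [Met]enkephalin IC50s to that assay's [Met]enkephalin IC50.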

Sequence of Delta-type opioid receptor (P33533 whole entry): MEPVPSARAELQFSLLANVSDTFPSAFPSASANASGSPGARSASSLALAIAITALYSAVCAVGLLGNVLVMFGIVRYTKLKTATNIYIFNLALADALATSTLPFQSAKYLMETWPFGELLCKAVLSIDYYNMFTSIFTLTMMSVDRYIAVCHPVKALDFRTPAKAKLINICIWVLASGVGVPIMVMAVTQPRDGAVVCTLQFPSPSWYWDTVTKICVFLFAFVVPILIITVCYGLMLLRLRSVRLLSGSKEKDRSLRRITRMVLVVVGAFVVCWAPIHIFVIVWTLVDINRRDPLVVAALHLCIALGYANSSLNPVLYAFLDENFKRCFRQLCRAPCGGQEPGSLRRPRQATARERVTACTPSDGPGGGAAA
Sequence of Mu-type opioid receptor (P33535 whole entry): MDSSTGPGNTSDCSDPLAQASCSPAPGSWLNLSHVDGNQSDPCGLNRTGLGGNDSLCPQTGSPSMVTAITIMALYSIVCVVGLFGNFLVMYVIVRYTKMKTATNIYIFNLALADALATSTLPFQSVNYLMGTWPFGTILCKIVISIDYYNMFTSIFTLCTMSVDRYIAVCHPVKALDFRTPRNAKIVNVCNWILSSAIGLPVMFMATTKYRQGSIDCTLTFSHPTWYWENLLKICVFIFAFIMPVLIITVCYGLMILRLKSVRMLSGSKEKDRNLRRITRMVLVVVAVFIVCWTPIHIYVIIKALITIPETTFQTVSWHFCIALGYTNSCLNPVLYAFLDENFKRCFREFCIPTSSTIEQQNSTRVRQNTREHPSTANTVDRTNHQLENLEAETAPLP

As a reminder, the Ki is the dissociation constant of the complex between target and ligand, obtained from inhibition or displacement. Low values mean a stronger hold on the target, high ones a looser hold on the target. In the case of `CC(C)C[C@H](NC(=O)[C@H](Cc1ccccc1)NC(=O)CNC(=O)[C@@H](NC(=O)[C@@H](N)Cc1ccc(O)cc1)[C@@H](C)OC(C)(C)C)C(=O)N[C@H](C(=O)O)[C@@H](C)O`, the results for the Ki (in experiment [1]; on Mu-type opioid receptor) were 13000 nM and above 100000 nM, respectively.
What is called IC50 is the concentration that inhibits the measured activity by half. Read a high IC50 as lower potency. Consider `CC(C)C[C@H](NC(=O)[C@H](Cc1ccccc1)NC(=O)CNC(=O)[C@@H](CO)NC(=O)[C@@H](N)Cc1ccc(O)cc1)C(=O)N[C@H](C(=O)O)[C@@H](C)O`, for which the IC50 in the experiment filed under Mus musculus came to 0.4 nM; in the experiment filed under Cavia porcellus it was 406 nM. Moreover, the Ratio in experiment [2] was determined as 0.001.
Turning to `CC(C)C[C@H](NC(=O)[C@H](Cc1ccccc1)NC(=O)CNC(=O)[C@@H](NC(=O)[C@@H](N)Cc1ccc(O)cc1)[C@@H](C)O)C(=O)N[C@H](C(=O)O)[C@@H](C)OC(C)(C)C`, the IC50 in the experiment filed under Mus musculus came to 0.75 nM; in the experiment filed under Cavia porcellus it was 204 nM. The results for the Ki (in experiment [1]; on Mu-type opioid receptor) were 3.1 nM and 64.6 nM, respectively. Moreover, the Ratio in experiment [2] was 0.0037.
For `CC(C)C[C@H](NC(=O)[C@H](Cc1ccccc1)NC(=O)CNC(=O)[C@@H](COC(C)(C)C)NC(=O)[C@@H](N)Cc1ccc(O)cc1)C(=O)N[C@H](C(=O)O)[C@@H](C)O`, in that order: 1.07 nM, 1800 nM, 6.14 nM, 374 nM and 0.0006.
Turning to `CC(C)C[C@H](NC(=O)[C@H](Cc1ccccc1)NC(=O)CNC(=O)[C@@H](COC(C)(C)C)NC(=O)[C@@H](N)Cc1ccc(O)cc1)C(=O)N[C@H](C(=O)O)[C@@H](C)OC(C)(C)C`, the figures for the IC50 in the experiment filed under Mus musculus and in the experiment filed under Cavia porcellus were 0.6 nM and 2790 nM, respectively. Besides, the Ki came out at 4.68 nM in experiment [1] and 475 nM on Mu-type opioid receptor. For the same molecule, in experiment [2], the Ratio came to 0.00021.
`CC(C)C[C@H](NC(=O)[C@H](Cc1ccccc1)NC(=O)CNC(=O)[C@@H](CO)NC(=O)[C@@H](N)Cc1ccc(O)cc1)C(=O)N[C@H](C(=O)O)[C@@H](C)OC(C)(C)C`: the IC50 stood at 0.84 nM in the experiment filed under Mus musculus and 202 nM in the experiment filed under Cavia porcellus. Besides, the figures for the Ki (in experiment [1]; at Mu-type opioid receptor) were 6.35 nM and 185 nM, respectively. Besides, the Ratio in experiment [2] amounted to 0.0041.
With `CSCC[C@H](NC(=O)[C@H](Cc1ccccc1)NC(=O)CNC(=O)CNC(=O)[C@@H](N)Cc1ccc(O)cc1)C(=O)O`, the 50% inhibitory concentration (IC50) was 13 nM in the experiment filed under Mus musculus and 200 nM in the experiment listed under Cavia porcellus.
For the molecule `CC(C)C[C@H](NC(=O)[C@H](Cc1ccccc1)NC(=O)CNC(=O)[C@@H](COCc1ccccc1)NC(=O)[C@@H](N)Cc1ccc(O)cc1)C(=O)N[C@H](C(=O)O)[C@@H](C)O`, the IC50 was 0.35 nM in the experiment filed under Mus musculus and 83.3 nM in the experiment filed under Cavia porcellus. The Ki came to 1.47 nM in experiment [1] and 42.1 nM at Mu-type opioid receptor. Further, the Ratio in experiment [2] stood at 0.0042.
For `CC(C)C[C@H](NC(=O)[C@H](Cc1ccccc1)NC(=O)CNC(=O)[C@H](NC(=O)[C@@H](N)Cc1ccc(O)cc1)[C@@H](C)OC(C)(C)C)C(=O)N[C@H](C(=O)O)[C@@H](C)O`, in that order: 1190 nM, 11400 nM, 866 nM, 4500 nM and 0.1.
The like results for `CC(C)C[C@H](NC(=O)[C@H](Cc1ccccc1)NC(=O)CNC(=O)[C@@H](NC(=O)[C@@H](N)Cc1ccc(O)cc1)[C@@H](C)O)C(=O)N[C@H](C(=O)O)[C@@H](C)O` were, in that order, 0.15 nM, 460 nM, 1.35 nM, 23.3 nM and 0.0003.
